VIM-2 inh: VIM-2 metallo-beta-lactamase inhibitors, primary screen, biochemical, epi-absorbance readout, Pseudomonas aeruginosa enzyme. purified VIM-2, nitrocefin hydrolysis, epi-absorbance fluorescence. inhibition, % at 5.6 µM. AID 1527, 2009. hit rate 0.89% among 290,000;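 active = inhibition above the mean of all tested compounds plus 3 SD, cutoff set per screening run, cut at about 7.5% in these data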;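 note: red hydrolysis product quenches plate fluorescence so inhibitors raise well fluorescence; 0% = enzyme with DMSO and 100% = DMSO without enzyme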
aSyn 5UTR inh: MLPCN primary screen, SNCA 5' untranslated region; alpha-synuclein 5'UTR reporter, inhibitor activity; inhibition, % (tested at 7.5 µM); hit rate 0.82% among 300,000; in the data active = inhibition above about 60%;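 note: H4 neuroglioblastoma cells stably carrying SNCA 5'UTR luciferase fusion; 0% = DMSO wells and 100% = positive control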
IMP-1 inh: IMP-1 metallo-beta-lactamase inhibitors, primary screen, biochemical, epi-absorbance readout, Pseudomonas aeruginosa enzyme; inhibition, % at 5.6 µM; metallo-beta-lactamase IMP-1 (Pseudomonas aeruginosa); purified IMP-1, nitrocefin hydrolysis, epi-absorbance fluorescence; hit rate 0.45% among 290,000;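 active = inhibition above the mean plus 3 SD of all compounds in the same screening run, cut at about 4.5% in these data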;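 note: 0% = IMP-1 with DMSO and 100% = DMSO wells lacking enzyme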
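Assay system: purified IMP-1; Quantity: IMP-1 0.2 nM before substrate addition; Medium: HEPES buffer pH 7.1 with ZnSO4 and Brij 35; Incubation: 15 min enzyme–compound preincubation, then 25 min nitrocefin reaction, 25 °C; Signal: fluorescence quenching readout, ex 480/em 530 nm; Controls: DMSO with and without IMP-1; Repeats: singlicate testing.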
697 NFkB inh: inhibitors of PMA/ionomycin-induced NF-kB reporter, 697 cells, primary screen, B-cell NF-kB inhibitor project, cell-based, luminescence, uHTS. 697 B-cell NF-kB luciferase reporter, 16 h. inhibition, % at 4 µM. hit rate 0.33% among 330,000; in the data active = inhibition above about 35%
Jurkat NFkB inh: inhibitors of induced NF-kB luciferase reporter, primary screen, TCR NF-kB activation inhibitor project, cell-based, luminescence, uHTS | inhibition, % at 4 µM | Jurkat, PMA/ionomycin-induced NF-kB luciferase reporter | hit rate 0.53% among 330,000; in the data active = inhibition above about 50%
Mdm2-MdmX inh: inhibitors of human Mdm2-MdmX association, primary screen, cell-based, luminescence, split luciferase, SaOS-2, uHTS; inhibition, % at 8 µM; Protein Mdm4 (Homo sapiens) + E3 ubiquitin-protein ligase Mdm2 (Homo sapiens), …; hit rate 3% among 330,000; SaOS-2 split-luciferase Mdm2/MdmX complementation;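 active = inhibition of at least 50% at 8 µM in the primary screen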
Target sequence (O15151 whole entry, looked up): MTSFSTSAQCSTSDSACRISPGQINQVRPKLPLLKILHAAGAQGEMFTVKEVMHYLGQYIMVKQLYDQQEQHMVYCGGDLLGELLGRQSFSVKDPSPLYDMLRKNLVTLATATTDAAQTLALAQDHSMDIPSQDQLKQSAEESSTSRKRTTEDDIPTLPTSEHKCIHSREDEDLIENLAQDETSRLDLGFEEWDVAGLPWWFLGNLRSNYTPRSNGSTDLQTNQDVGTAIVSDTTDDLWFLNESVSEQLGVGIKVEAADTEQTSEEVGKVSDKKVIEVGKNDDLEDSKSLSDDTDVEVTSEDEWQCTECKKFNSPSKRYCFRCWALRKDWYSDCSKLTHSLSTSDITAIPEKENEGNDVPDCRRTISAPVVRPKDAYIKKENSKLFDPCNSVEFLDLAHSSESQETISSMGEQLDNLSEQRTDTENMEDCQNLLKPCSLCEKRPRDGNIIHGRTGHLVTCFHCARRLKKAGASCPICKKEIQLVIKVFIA
Target sequence (Q00987 whole entry, looked up): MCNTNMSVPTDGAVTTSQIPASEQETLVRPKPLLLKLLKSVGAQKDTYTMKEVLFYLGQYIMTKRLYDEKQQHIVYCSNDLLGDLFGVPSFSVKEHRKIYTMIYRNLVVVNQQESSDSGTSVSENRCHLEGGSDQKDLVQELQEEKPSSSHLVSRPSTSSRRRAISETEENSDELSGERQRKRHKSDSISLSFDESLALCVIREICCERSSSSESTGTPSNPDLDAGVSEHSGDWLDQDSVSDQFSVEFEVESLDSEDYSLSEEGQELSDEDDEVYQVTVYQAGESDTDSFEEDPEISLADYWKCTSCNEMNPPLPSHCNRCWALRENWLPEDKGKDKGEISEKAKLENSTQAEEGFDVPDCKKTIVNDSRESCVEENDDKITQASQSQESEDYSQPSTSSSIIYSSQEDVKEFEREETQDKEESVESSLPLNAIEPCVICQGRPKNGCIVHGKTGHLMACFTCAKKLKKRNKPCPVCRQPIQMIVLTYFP
The depositor's hits bear a star; . = no result given. An excerpt weighted towards active compounds, which were near 4.7% of everything screened.

SMILES	VIM-2 inh	aSyn 5UTR inh	IMP-1 inh	697 NFkB inh	Jurkat NFkB inh	Mdm2-MdmX inh
COc1ccc(S(=O)(=O)Nc2cccnc2)c(C)c1C	-1	9	4.6*	11	4	7
CC1=NCCN1CCNC(=O)Nc1ccc(F)cc1	0	-7	-2	-3	1	18
COc1ccc(OC)c(C2=NS(=O)(=O)N(C)C(C(=O)Nc3cccc(C(C)=O)c3)=C2)c1	3	-7	-3	-2	2	3
CC1CCCCN1CCCNC(=O)c1c(O)nc2ccccn2c1=O (stereo unspecified)	-1	1	-1	-1	-4	23
COc1ccc(S(=O)(=O)Nc2ccccc2C(=O)NCc2cccnc2)cc1	3	16	-2	-5	17	3
O=C(NCc1ccc(F)cc1)C(Cc1ccccc1)n1cccc1 (stereo unspecified)	1	1	-2	2	8	17
COc1ccc(-c2nc(-c3cccc(C)c3)no2)cc1OC	-1	-200	-1	-86	-92	-114
O=[N+]([O-])c1cc(Br)c(O)c(/C=N/Nc2nnnn2-c2cccc3ccccc23)c1	-3	-44	4.8*	10	22	8
CC(=NC1CCCC1)c1c(C)[nH]n(-c2nc3ccccc3s2)c1=O	-3	94*	-1	-108	-88	-32
O=C(/C=C\Nc1ccc2c(c1)OCO2)c1cccs1	1	-147	2	-4	-144	-173
O=C(COC(=O)CCN1C(=O)/C(=C\C=C\c2ccccc2)SC1=S)Nc1cc(F)ccc1F	-2	64*	7.9*	2	16	13
C/C(O)=C(\C#N)c1nc2ccccc2[nH]1	-6	10	-4	4	6	-24
CCOC(=O)c1c(C)n(C)c2ccc(OCC(O)CN3CCC(C)CC3)cc12 (stereo unspecified)	7.9*	-1	-2	7	-10	-3
O=C(CN1C(=O)c2ccccc2S1(=O)=O)c1cccc(Br)c1	-3	84*	-4	34	-2	23
C=CCn1c2ccccc2c2nnc(SCC(N)=O)nc21	8.9*	24	-2	5	4	10
COc1ccc(C(=O)NCC(C)NC(=O)c2ccc(OC)c(Br)c2)cc1Br (stereo unspecified)	.	31	.	21	-1	13
COC(=O)C1=C(C)N(c2ccc(OC)cc2)C(C)=C(C(=O)OC)C1c1ccc(OC)cc1	-2	0	38*	-4	11	32
Cc1ccc(S(=O)(=O)N2CCN(CC(=O)Nc3ccc(N4CCOCC4)cc3)CC2)cc1C	-3	13	-2	-6	-12	22
C=CCn1c(SCC(=O)N(CCOC)c2c(N)n(CC(C)C)c(=O)[nH]c2=O)nc2ccccc21	.	1	.	7	1	13
CNC(=O)/C(C#N)=C/c1cn(CC(=O)NCc2ccco2)c2ccccc12	0	12	0	-3	-13	15
CN1CCN(C(=O)c2cnn3c(C(F)(F)F)cc(-c4cccs4)nc23)CC1	8.6*	21	-4	-9	-17	-4
Cc1sc2ncnc(NCC(c3ccccc3)N(C)C)c2c1C (stereo unspecified)	8.7*	-7	-3	0	7	-19
Cn1c(=O)c2sccc2n2c(CCCC(=O)N3CCCCC3)nnc12	0	-1	-2	0	11	2
N/C(=N\OC(=O)c1ccccc1Br)c1ccc([N+](=O)[O-])cc1	-2	-103	12*	-133	-104	34
Cc1ccc(-c2nn(C)c(=O)c3ccccc23)cc1CO	2	13	-2	14	14	21
SMILES	VIM-2 inh	aSyn 5UTR inh	IMP-1 inh	697 NFkB inh	Jurkat NFkB inh	Mdm2-MdmX inh
COc1ccc(NC(=O)CCCc2nc3ccccc3c(=O)[nH]2)cc1Cl	.	.	.	8	-6	25
COc1cc(NC(=O)c2cc3sccc3n2C)cc(OC)c1	1	-232	6.4*	-84	-94	-91
Cc1sc(-c2ccncc2)nc1OC(=O)c1ccc(F)cc1F	0	-4	10*	6	8	12
O=C(O)Cn1cc(C(=S)N2CCOCC2)c2ccccc21	2	0	-1	-4	-26	0
Oc1ccc(N=Nc2n[nH]c(-c3ccc(Br)cc3)n2)cc1	-4	-55	-6	.	.	.
Cc1ccc2[nH]c(C)c(CCNC(=O)C3CCCCC3C(=O)OCC(F)(F)F)c2c1 (stereo unspecified)	-2	5	-2	9	-21	12
Cc1ccc(C(=O)c2cn(-c3ccc(F)c(Cl)c3)nn2)cc1	-5	-53	-1	-13	-30	39
Cc1cc(C)cc(NC(=S)N=Nc2c(O)n(C)c3ccc(S(=O)(=O)N4CCOCC4)cc23)c1	-1	63*	0	12	5	23
O=c1c(Cl)c(O)c2cccc3c4ccccc4n1c23	9.4*	-64	0	6	10	6
O=C(O)C1=C(C(=O)Nc2cccc(C(F)(F)F)c2)CCCC1	5	-24	18*	-15	5	-15
Cc1[nH]c2ccccc2c1/C=C/C(=O)c1ccncc1	8.5*	-11	0	-37	-3	3
Nc1ccc(Oc2cccc(Oc3ccc(N)cc3)c2)cc1	-3	87*	-2	22	-9	17
CCOc1ccc(N2C(=O)S/C(=C\c3ccc(O)c(OCC)c3)C2=O)cc1	-2	-22	-4	1	-9	-31
CCc1cc(C(=O)OC)c(NC(=O)CCC(=O)O)s1	1	9	15*	2	-3	3
O=C(Cn1nnc2ccccc21)Nc1ccccc1[N+](=O)[O-]	0	-17	-1	0	-12	-6
Fc1ccc(/C=C2\CCCC3=C2NC(=S)NC3c2ccc(F)cc2)cc1 (stereo unspecified)	-4	.	-2	.	.	.
CCCCNC(=O)CS(=O)Cc1nc(-c2cccs2)oc1C (stereo unspecified)	-1	6	6.1*	-2	-1	13
c1nnc2c3c4c(sc3ncn12)CCCC4	-3	10	-3	-11	9	27
Oc1ccc(Cl)cc1CNc1nccs1	2	-14	8.4*	-12	6	-14
Cc1ccc(/C=N/Nc2ccc(Cl)nn2)cc1	-2	-151	-2	-62	-80	-22
COc1ccccc1-n1c(-c2ccccc2)c[nH]c1=S	0	-24	-2	.	.	.

Bioassay records as filed in PubChem.
